# High-throughput results: PubChem, several laboratories
# AI-2 QS mod: modulates the Vibrio harveyi AI-2 quorum sensing system; Vibrio harveyi JMH597 AI-2 luminescence/OD600 ratio, 9 h; stronger effect = lower value; strain lacks LuxN and CqsS sensors; 0 = neutral-control median; activity change, % at 7.5 µM; actives 0.4% (n = 300,000); in the data active means activity change below about -75%, passing the limit was not always enough;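 further: luminescence divided by OD600 gain over 9 h not by final OD600 alone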
# Yeast superoxide: caloric restriction mimetics inhibiting age-related superoxide in yeast; actives 0.18% (n = 330,000); S. cerevisiae aged cells, superoxide DHE fluorescence; stronger effect = lower value; superoxide response (% of plate mean), % at 10 µM;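 active means superoxide response under a set limit, about three screen SD below normal, cut at about 65% in these data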;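 further: yeast aged for seven days with compound at 30 °C before DHE staining; 100% = average MFI of all compound-treated wells on the plate with controls excluded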
# STK33 inh: blocks human STK33 kinase activity | actives 0.073% (n = 320,000) | purified STK33, MBP phosphorylation, ADP-Glo luminescence | Q9BYT3 | AID 2661 | inhibition, % at 10 µM;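 active means inhibition at or above 25%, using the most active replicate where run in duplicate; inactive means inhibition below 25%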
# GSK3B inh: human GSK3beta kinase inhibition. P49841. GST-GSK3beta kinase, ADP-Glo luminescence, 60 min; stronger effect = lower value. AID 2097. activity score (negative = inhibition), % at 10 µM. actives 0.038% (n = 300,000);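 active means more than half of replicate wells score below -50%, meaning over 50% inhibition versus plate controls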;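 further: 0% = median DMSO wells and -100% = median GW8510 positive control wells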
#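 Test system: GST-tagged human GSK3beta kinase, cell-free; evaluation: activity score scaled between in-plate DMSO and GW8510 controls; measured by: ADP-Glo luminescence; incubation: 60 min reaction, RT; benchmarks: DMSO and 20 µM GW8510; reagent: peptide substrate plus 25 µM ATP (final); medium: Tris/MgCl2 kinase buffer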
# PolyA inhibitor: inhibitors of polyadenylation in S. cerevisiae; S. cerevisiae SKY197-pL101 polyadenylation reporter, beta-gal luminescence; efflux-impaired pdr1/pdr3 knockout yeast; score 100 = 6 SD above DMSO; activity score, % at 12 µM; actives 0.02% (n = 300,000);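 active means lowest replicate activity score at least 50, where 100 means six control SD above control mean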;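 further: yeast exposed to compound for 9 h at 30 °C; higher score means more reporter readthrough which indicates perturbed polyadenylation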
# GSK3 alpha inh: human GSK-3 alpha kinase inhibition | P49840 | ADP-Glo luminescence, 60 min | inhibition, % at 10 µM | actives 0.1% (n = 320,000) | AID 2650;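 active means more than half of replicates show inhibition above 20%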;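 further: GST-tagged GSK-3 alpha with peptide substrate and 25 µM ATP; 0% = DMSO neutral wells and 100% = GW8510 positive control wells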
# Superoxide pick: yeast aging superoxide inhibition, cherry pick confirmation. shares compounds with Yeast superoxide. S. cerevisiae aging, superoxide DHE fluorescence; stronger effect = lower value. superoxide response (% of plate), % at 10 µM. actives 1% (n = 850). AID 434994;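 active means superoxide signal below 65% of the plate average of sample wells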;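 further: cells aged with compound for 7 days at 30 degrees C before staining; 100% equals mean DHE fluorescence of all compound wells on the plate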
# DHE counter: compound alters DHE oxidation or fluorescence in yeast; shares compounds with Yeast superoxide; S. cerevisiae BY4741, flow cytometry; stronger effect = lower value; fluorescence response, % at 10 µM; 850 tested, under 10 active;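 active means fluorescence response below 15%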;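 further: percent of the mean fluorescence averaged over all compound wells on the plate; lower means stronger quenching of DHE signal or ROS scavenging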
# Starred values were filed as active, the others as inactive; . = no result given. An excerpt weighted towards active compounds, which were near 0.72% of everything screened.
SMILES,AI-2 QS mod,Yeast superoxide,STK33 inh,GSK3B inh,PolyA inhibitor,GSK3 alpha inh,Superoxide pick,DHE counter
O=C(NC(=O)N1CCCC1)c1csnn1,14.0,63.7*,-1.2,3.0,14.2,-2.8,99.4,91.0
C/C(=N\NC(=O)c1cccnc1)c1cc2ccccc2o1,7.2,84.5,1.2,2.1,-3.4,2.1,.,.
CC1C(=O)NN=C1C(=O)N/N=C\c1ccc(O)cc1O (stereo not given),-18.1,60.2*,0.3,2.0,-0.9,2.8,93.6,93.9
Cc1cc(Oc2ccc(=O)n(C)n2)nc(SCCOc2ccccc2)n1,10.6,14.6*,-2.4,2.9,-14.9,-0.4,106.9,93.0
COc1cccc(-c2nnc(NC(C)=O)o2)c1,16.0,88.6,-0.3,1.2,-18.8,-1.6,.,.
Nc1ccccc1N1CCN(C(=O)c2ccccc2)CC1,2.5,97.6,-0.6,-1.3,-18.1,-3.2,99.7,113.1
CCOc1ccc(/C=C(\C)C(=O)c2c(C)cc(C)[nH]c2=O)cc1,3.4,97.0,-0.7,1.6,7.7,-3.2,.,.
Cc1c(C(=O)N2CCOCC2)sc(NC(=O)CCl)c1C#N,6.2,131.1,0.3,0.6,3.2,-2.1,.,.
O=C1C=C(NC2=CC3OC(c4ccccc4)OCC3OC2=O)CCC1 (stereo not given),2.6,60.1*,1.7,-1.1,16.6,1.0,114.4,103.5
